ChEMBL document CHEMBL1141647, “Novel ofloxacin derivatives: synthesis, antimycobacterial and toxicological evaluation” (Bioorg Med Chem Lett, 2008)
In brackets after ≈: the same amount, converted by molar mass.

Columns and labels:
[1] = tested on: Mycobacterium tuberculosis; test: Antimycobacterial activity against multidrug resistant Mycobacterium tuberculosis by agar dilution method; assay type: functional
Procedure, shortened: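 MIC99 was taken as the lowest concentration giving complete inhibition of bacterial growth.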

[2] = Selectivity index, Ratio of IC50 for human Vero cells to MIC99 for multidrug resistant Mycobacterium tuberculosis; assay type: functional

SMILES | MIC99 [1] [µM] | Selectivity index [2]
CC1COc2c(N3CCN(Cc4ccc5c(c4)OCO5)CC3)c(F)c([N+](=O)[O-])c3c(=O)c(C(=O)O)cn1c23 (stereo not given) | 5.95 (≈ 3.13 µg/mL) | 
CC1COc2c(N3CCN(C)CC3)c(F)cc3c(=O)c(C(=O)O)cn1c23 (stereo not given) [OFLOXACIN] | 34.6 (≈ 12.5 µg/mL) | 
CC1COc2c(N3CCC4(CC3)OCCO4)c(F)c([N+](=O)[O-])c3c(=O)c(C(=O)O)cn1c23 (stereo not given) | 0.09 (≈ 0.0404 µg/mL) | 
CC1CN(c2c(F)cc3c(=O)c(C(=O)O)cn4c3c2OCC4C)CC(C)O1 (stereo not given) | 8.3 (≈ 3.12 µg/mL) | 
CC1COc2c(N3CCN(C)C(c4ccccc4)C3)c(F)c([N+](=O)[O-])c3c(=O)c(C(=O)O)cn1c23 (stereo not given) | 3.23 (≈ 1.56 µg/mL) | 
CC1COc2c(N3CCC4(CC3)OCCO4)c(F)cc3c(=O)c(C(=O)O)cn1c23 (stereo not given) | 0.09 (≈ 0.0364 µg/mL) | 
CC1COc2c(N3CCN(C(c4ccccc4)c4ccc(Cl)cc4)CC3)c(F)c([N+](=O)[O-])c3c(=O)c(C(=O)O)cn1c23 (stereo not given) | 2.63 (≈ 1.56 µg/mL) | 
CC1COc2c(N3CCn4cc(C(=O)O)nc4C3)c(F)c(N)c3c(=O)c(C(=O)O)cn1c23 (stereo not given) | 1.76 (≈ 0.78 µg/mL) | 
CC1COc2c(N3CCN(C(=O)c4ccco4)CC3)c(F)c([N+](=O)[O-])c3c(=O)c(C(=O)O)cn1c23 (stereo not given) | 1.6 (≈ 0.778 µg/mL) | 
CC1COc2c(N3CCc4ccccc4C3C(=O)NC(C)(C)C)c(F)c([N+](=O)[O-])c3c(=O)c(C(=O)O)cn1c23 (stereo not given) | 1.45 (≈ 0.781 µg/mL) | 
CC1COc2c(N3CCC(n4c(=O)[nH]c5cc(Cl)ccc54)CC3)c(F)c([N+](=O)[O-])c3c(=O)c(C(=O)O)cn1c23 (stereo not given) | 0.34 (≈ 0.19 µg/mL) | 
CC1COc2c(N3CCC(n4c(=O)[nH]c5cc(Cl)ccc54)CC3)c(F)cc3c(=O)c(C(=O)O)cn1c23 (stereo not given) | 0.76 (≈ 0.39 µg/mL) | 
CC1COc2c(N3CCn4cc(C(=O)O)nc4C3)c(F)c([N+](=O)[O-])c3c(=O)c(C(=O)O)cn1c23 (stereo not given) | 0.09 (≈ 0.0426 µg/mL) | >1467
CC1COc2c(N3CCC(O)(c4ccc(Cl)cc4)CC3)c(F)c([N+](=O)[O-])c3c(=O)c(C(=O)O)cn1c23 (stereo not given) | 3.01 (≈ 1.56 µg/mL) | 
CC1COc2c(N3CCc4ccccc4C3C(=O)NC(C)(C)C)c(F)cc3c(=O)c(C(=O)O)cn1c23 (stereo not given) | 3.16 (≈ 1.56 µg/mL) | 
COc1cc2c(cc1OC)CN(c1c(F)c([N+](=O)[O-])c3c(=O)c(C(=O)O)cn4c3c1OCC4C)CC2 (stereo not given) | 3.12 (≈ 1.56 µg/mL) | 
NNC(=O)c1ccncc1 [ISONIAZID] | 45.6 (≈ 6.25 µg/mL) | 
CC1CN(c2c(F)c([N+](=O)[O-])c3c(=O)c(C(=O)O)cn4c3c2OCC4C)CC(C)O1 (stereo not given) | 3.7 (≈ 1.56 µg/mL) | 
CC1COc2c(N3CCSCC3)c(F)c([N+](=O)[O-])c3c(=O)c(C(=O)O)cn1c23 (stereo not given) | 1.91 (≈ 0.782 µg/mL) | 
CC1COc2c(N3CCN(C(=O)C4COc5ccccc5O4)CC3)c(F)c([N+](=O)[O-])c3c(=O)c(C(=O)O)cn1c23 (stereo not given) | 1.41 (≈ 0.782 µg/mL) | 
CC1COc2c(N3CCSCC3)c(F)cc3c(=O)c(C(=O)O)cn1c23 (stereo not given) | 8.59 (≈ 3.13 µg/mL) | 
CC1COc2c(N3CCn4cc(C(=O)O)nc4C3)c(F)cc3c(=O)c(C(=O)O)cn1c23 (stereo not given) | 0.44 (≈ 0.188 µg/mL) | 
COc1cc2c(cc1OC)CN(c1c(F)cc3c(=O)c(C(=O)O)cn4c3c1OCC4C)CC2 (stereo not given) | 3.43 (≈ 1.56 µg/mL) | 
CC1COc2c(N3CCC4(CC3)OCCO4)c(F)c(N)c3c(=O)c(C(=O)O)cn1c23 (stereo not given) | 3.72 (≈ 1.56 µg/mL) | 
